Assay outcomes (PubChem)
697 NFkB inh = inhibitors of the PMA/ionomycin-induced NF-kB reporter in 697 B cells. AID 435022. inhibition, % at 4 µM. actives 0.33% (n = 330,000). 697 B-cell NF-kB luciferase reporter, 16 h; in the data active = inhibition above about 35%
CRFBP-R2 block = antagonists of CRF-binding protein/CRF-R2 receptor complex | actives 0.59% (n = 350,000) | HEK293 CRF-R2/CRF-BP, CRF-induced calcium fluorescence | inhibition, % at 11.8 µM;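 active = inhibition of the ligand-induced calcium signal above about 50% at the single tested concentration, limit read from the data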
Jurkat NFkB inh = lowers PMA/ionomycin-induced NF-kB signal in Jurkat cells; PMA/ionomycin-induced NF-kB luciferase reporter, luminescence; inhibition, % at 4 µM; actives 0.53% (n = 330,000); AID 435003; in the data active = inhibition above about 50%
UPR XBP1 act = activators of adaptive arm of unfolded protein response (XBP1); CHO-XBP1 luciferase reporter, IRE1-XBP1 UPR activation, luminescence; percent of tunicamycin response, DMSO as zero; activation, % at 20 µM; actives 0.33% (n = 330,000);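 active = versus positive control, 20 µM dose yields 30% or more activation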;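 also: 100% = tunicamycin at 10 µg/mL and 0% = DMSO only wells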
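Signal: luciferase luminescence; Assay system: CHO-XBP1 luciferase reporter cells; Amount: one thousand reporter cells per well; Dosing: 20 µM single concentration, DMSO 1%; Benchmarks: high control tunicamycin 10 µg/mL final, low control DMSO vehicle only; Schedule: 6 h compound exposure at 37 °C, 5% CO2; Evaluation: percent activation relative to tunicamycin reference.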
CHOP UPR activ = activators of apoptotic arm of unfolded protein response (CHOP). CHO-CHOP luciferase reporter, UPR activation, luminescence; percent of tunicamycin response over DMSO baseline. activation, % at 10 µM. actives 0.34% (n = 330,000);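 active = at 10 µM dose, activation of 40% or more, normalized to positive control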;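 also: 100% = tunicamycin at 10 µg/mL and 0% = DMSO alone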
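Assay system: CHO cells with stable CHOP pathway luciferase reporter; Buffer or medium: F12 plus 10% serum; Times: 16-18 h cell attachment, then 6 h compound exposure, 37 °C; Signal: luciferase luminescence; Read-out basis: percent activation relative to tunicamycin control; Control set: tunicamycin high control, DMSO low control.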
* marks the source's active call; other numbers are inactive results; . = no result shown. Most compounds without a hit are left out; they make up all but 1.8% or so of the library.

SMILES | 697 NFkB inh | CRFBP-R2 block | Jurkat NFkB inh | UPR XBP1 act | CHOP UPR activ
CCc1nnc(NC(=O)CSc2nnc3c(C)cc4c(C)ccc(C)c4n23)s1 | -19 | -45 | 32 | -2 | 1
Cc1c(C(=O)NCC2CCCO2)oc2ccc(Br)cc12 (centres undefined) | -39 | -2 | -52 | 0 | 4
Cn1ncc(Br)c1C(=O)NC1CCCCCC1 | 6 | 0 | 8 | -1 | 1
COc1ccc(C(=O)Nc2ccc(C3(C#N)CCCC3)cc2)cc1 | -54 | -26 | -19 | -2 | 5
COc1ccc(OC)c(C(=O)c2ccc(C(=O)Nc3ccc4ccccc4c3)cc2)c1 | -37 | -12 | -19 | -1 | 3
Cc1cc2c(NS(=O)(=O)c3ccc(F)cc3)cccc2nn1 | -2 | 113* | -11 | -1 | 1
CCc1ccc(NC(=O)Cn2nc(C(=O)O)c3ccccc3c2=O)cc1 | 12 | 58* | -16 | -3 | 0
CC(=O)Nc1nnc(SCC(=O)c2ccc3c(c2)Cc2ccccc2-3)s1 | -25 | -12 | 7 | 0 | 22
O=C(c1ccc2snnc2c1)N1CCN(c2ccccn2)CC1 | 2 | 79* | 0 | -5 | -1
COc1ccc(S(=O)(=O)N(CC(C)C)C2CCS(=O)(=O)C2)cc1OC (centres undefined) | -3 | 71* | -2 | 0 | -2
COc1ccc2[nH]cc(CCNC(=S)NC3CCCC3)c2c1 | 4 | 51* | -13 | 2 | -3
Cc1ccc(Nc2c(O)nc[nH]c2=O)cc1 | . | 73* | . | . | .
O=C(O)CCC(=O)OCCCc1cc2ccccc2c(=O)o1 | 6 | 7 | -75 | -2 | 0
CC(Sc1nnc(Cc2cccs2)n1C1CC1)C(=O)NC1CCS(=O)(=O)C1 (centres undefined) | -1 | 63* | 1 | 2 | -1
Cc1ccc(S(=O)(=O)N(CC(=O)Nc2ccccc2C(=O)O)c2cccc(Cl)c2C)cc1 | -28 | 50* | 5 | -1 | 0
O=C1c2ccccc2C(=O)C12OC2c1ccc(Cl)cc1 (centres undefined) | -6 | . | 12 | -4 | 103*
CCOC(=O)c1cc(C)n(-c2ccc(Cl)cc2)c1C | -5 | 15 | 17 | 4 | 1
Cc1cccc(NC(c2ccc(C)s2)c2ccc3ccc(C)nc3c2O)n1 (centres undefined) | -36 | 6 | 15 | 2 | 93*
Cc1ccc(OCCC(=O)O)cc1 | 4 | 85* | 0 | -1 | 0
CC(C)[C@H](NS(=O)(=O)c1ccccc1)C(=O)OCC(=O)NC(=O)NC1CCCCC1 | 6 | -8 | -4 | -4 | -1
CC(C)c1ccc(S(=O)(=O)N2CCC(C(=O)N3CCN(c4cccc(Cl)c4)CC3)CC2)cc1 | . | 5 | . | . | .
COC(=O)c1sccc1NC(=O)Nc1ccc(C)c(C)c1 | -159 | -15 | -4 | -3 | 2
OC(C#CCN1CCCCCC1)(c1ccccc1)c1cccnc1 (centres undefined) | 12 | 117* | 14 | -2 | 2
COCCN(C(=O)COC(=O)CNC(=O)c1ccc(C)cc1)c1c(N)n(Cc2ccccc2)c(=O)[nH]c1=O | . | 12 | . | . | .
O=c1[nH]c(=O)n(-c2ccc(F)cc2)c2c1C(C(F)(F)F)(C(F)(F)F)N=C(c1ccc(F)cc1)N2 | -47 | 67* | 20 | 1 | 0
SMILES | 697 NFkB inh | CRFBP-R2 block | Jurkat NFkB inh | UPR XBP1 act | CHOP UPR activ
Cc1cccn2c(/C=N/OCc3cccc(F)c3)c(-c3ccc(Cl)cc3)nc12 | -12 | 95* | -7 | -4 | 0
Cc1cnc(C(=O)N(CC(C)C)c2c(N)n(CC(C)C)c(=O)[nH]c2=O)cn1 | -21 | -2 | -16 | -1 | 1
CN(C)S(=O)(=O)c1ccc(N2CCCC2)c(C(=O)Nc2nc3ccc(F)cc3s2)c1 | -22 | -5 | -30 | 30 | 11
O=C(c1ccco1)N1CCN=C1SCc1ccccc1Cl | 6 | 101* | -8 | 2 | -2
COc1ccccc1C(=O)Nc1ccc2c(c1)nc(CCNC(C)=O)n2C | -38 | 5 | -42 | 0 | 2
CNC(=O)CSc1nc(SC)ns1 | 12 | 5 | -4 | 2 | 2
O=C(NCC(c1ccccc1Cl)N1CCCC1)c1ccc(N2CCCC2=O)cc1 (centres undefined) | -37 | -1 | -37 | -4 | 1
COc1cccc(C2C3=C(N=c4s/c(=C\c5ccccc5O)c(=O)n42)c2ccccc2CC3)c1OC (centres undefined) | -20 | . | -15 | 52* | 105*
O=[N+]([O-])c1ccc(N2CCCC2)cc1NCc1ccccc1 | 0 | 18 | 6 | 0 | 2
O=C(COC(=O)c1nc(Cl)ccc1Cl)NCc1cccs1 | 9 | 10 | 3 | -1 | 0
Cc1ccnc(OC(C(=O)O)C(OCc2ccccc2)(c2ccccc2)c2ccc(C(F)(F)F)cc2)n1 (centres undefined) | -34 | 9 | 3 | -1 | 2
Cc1nn(-c2ccccc2)c(N)c1Sc1ccc([N+](=O)[O-])cc1 | 24 | 58* | 6 | 1 | -2
O=C(NCc1csc(-c2cccs2)n1)c1ccccc1 | -40 | 77* | -18 | -1 | 1
CC[C@]12c3[nH]c4ccc(Cl)cc4c3CCN1C(=O)[C@@H](CC(=O)NCCC1=CCCCC1)C[C@@H]2C(=O)N1CCN(C(=O)C2CC2)CC1 | -3 | 8 | . | 5 | 16
C=CCOc1cccc(CNc2ccc3[nH]c(=O)[nH]c3c2)c1 | 12 | 91* | -1 | -2 | 0
O=C1c2ccccc2CCC12OC2c1ccncc1 (centres undefined) | . | -9 | . | . | .
Cc1ccccc1NC(=O)COC(=O)/C=C/c1cn(-c2ccccc2)nc1-c1cccnc1 | 12 | -7 | 4 | -3 | 0
CCCCOc1ccc(C2=CSC3=NCCN23)cc1[N+](=O)[O-] | -17 | -10 | -20 | 7 | 0
CCOC(=O)c1nnc(-c2ccccc2)nc1N1CC(C)OC(C)C1 (centres undefined) | 12 | 56* | 4 | -2 | 0
Cc1cccc(N2CCN(S(=O)(=O)c3ccc(Cl)nc3)CC2C)c1 (centres undefined) | 23 | 76* | 1 | -2 | 0
Cc1c(NC2=C(Cl)C(=O)N(c3ccccc3Cl)C2=O)c(=O)n(-c2ccccc2)n1C | 2 | 53* | -13 | -2 | 2
O=C(COC(=O)c1ccc([N+](=O)[O-])o1)Nc1cccc(S(=O)(=O)N2CCCCC2)c1 | 10 | -1 | 6 | -2 | 0
CCN(c1ccccc1)S(=O)(=O)c1ccc(C(=O)NCC(=O)Nc2ccc(F)c(F)c2F)cc1 | 11 | -9 | 19 | -3 | 6
